Results published in ChEMBL document CHEMBL2029233, “Des-acyl ghrelin fragments and analogues promote survival of pancreatic β-cells and human pancreatic islets and prevent diabetes in streptozotocin-treated rats” (2012).
Activity calls are given as the source filed them. The calls are words filed in the database; no cut-off is given here. Peptide text beside a SMILES is read from it.

What was measured:
HIT-T15 [1] = test: Cytoprotective activity in hamster HIT-T15 cells assessed as inhibition of serum starvation-induced cell death at 1 to 100 nM after 24 hrs by MTT assay relative to control; type: functional, cell-based; conditions: Mesocricetus auratus
Summary of the method: (§1)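 Viability by MTT in HIT-T15 cells seeded at 5×10^3/well, serum-starved 24 h, then 24 h more in serum-free medium with peptide (1–100 nM). MTT 1 mg/mL ~1 h, DMSO solubilization, absorbance 570 nm. Expressed as percent of serum-free control. Mean ± SE, ≥3 experiments in quadruplicate.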

HIT-T15 [2] = test: Cytoprotective activity in hamster HIT-T15 cells assessed as inhibition of IFN-gamma/TNFalpha/IL1beta-induced cell death at 1 to 100 nM after 24 hrs by MTT assay relative to control; type: functional, cell-based; conditions: Mesocricetus auratus
Summary of the method: (§2)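 HIT-T15 cells (5×10^3/well) serum-starved 24 h, then 24 h serum-free with IFN-γ 100 ng/mL, TNF-α 200 ng/mL, IL-1β 10 ng/mL plus peptide (1–100 nM). MTT 1 mg/mL ~1 h, formazan dissolved in DMSO, A570. Reported as percent of cytokine control. Mean ± SE of ≥3 experiments in quadruplicate.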

HIT-T15 [3] = test: Cytoprotective activity in hamster HIT-T15 cells assessed as inhibition of IFN-gamma/TNFalpha/IL1beta-induced cell death at 10 to 100 nM after 24 hrs by MTT assay relative to control; type: functional, cell-based; conditions: Mesocricetus auratus; summary of the method: as §2
HIT-T15 [4] = test: Cytoprotective activity in hamster HIT-T15 cells assessed as inhibition of serum starvation-induced cell death after 24 hrs by MTT assay relative to control; type: functional, cell-based; conditions: Mesocricetus auratus; summary of the method: as §1
EPC [5] = test: Cytoprotective activity in human EPC assessed as decrease in H2O2-induced senescence associated beta-galactosidase positive cells at 10 uM after 24 hrs; type: functional
Summary of the method: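 EPCs given test peptides (1 μM or 10 μM) with or without H₂O₂ for 24 h. Cells then fixed in 2% paraformaldehyde for 3 min and stained 24 h at 37 °C with X-gal solution. SA-β-gal-positive cells counted out of 100 at 20× by three investigators.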

EPC [6] = test: Cytoprotective activity in human EPC assessed as decrease in H2O2-induced ROS production after 2 hrs by DCF-DA flow cytometry assay; type: functional
Summary of the method: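 Human EPCs from peripheral blood mononuclear cells, cultured 21 days on collagen I in EGM-2. ROS measured by flow cytometry using DCF-DA (0.5 μM final) after 2 h of treatment. H₂O₂ 150 μM as positive control.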

HIT-T15 [7] = test: Cytoprotective activity in hamster HIT-T15 cells assessed as inhibition of IFN-gamma/TNFalpha/IL1beta-induced cell death after 24 hrs by MTT assay relative to control; type: functional, cell-based; conditions: Mesocricetus auratus; summary of the method: as §2
[8] = target: Ras-related C3 botulinum toxin substrate 1 (Homo sapiens) (UniProt P63000); test: Inhibition of Rac1 activation
HIT-T15 [9] = test: Antiapoptotic activity in hamster HIT-T15 cells assessed as reduction in IFN-gamma/TNFalpha/IL1beta-induced apoptosis at 100 nM after 24 hrs by Hoechst staining relative to control; type: functional, cell-based; conditions: Mesocricetus auratus
Summary of the method: (§3)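 HIT-T15 cells serum-starved 24 h, then 24 h in serum-free medium with IFN-γ 100 ng/mL, TNF-α 200 ng/mL, IL-1β 10 ng/mL plus peptide. Cells pooled with floating cells, formaldehyde-fixed, ethanol-stored, stained with 10 μg/mL Hoechst 33258. Condensed/fragmented nuclei counted, 500 nuclei in duplicate, n = 3. Reported as percent apoptotic cells.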

HIT-T15 [10] = test: Antiapoptotic activity in hamster HIT-T15 cells assessed as reduction in IFN-gamma/TNFalpha/IL1beta-induced apoptosis at 1 nM after 24 hrs by Hoechst staining relative to control; type: functional, cell-based; conditions: Mesocricetus auratus; summary of the method: as §3
HIT-T15 [11] = test: Antiapoptotic activity in hamster HIT-T15 cells assessed as reduction in IFN-gamma/TNFalpha/IL1beta-induced apoptosis at 10 nM after 24 hrs by Hoechst staining relative to control; type: functional, cell-based; conditions: Mesocricetus auratus; summary of the method: as §3
Pancreatic islet [12] = test: Cytoprotective activity in human pancreatic islet cells assessed as inhibition of serum starvation-induced cell death at 1 nM after 24 hrs by MTT assay relative to control; type: functional
Summary of the method: (§4)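 Human donor islets (purity >70%, 25/well) serum-starved 24 h, then 24 h serum-free with peptide (1–100 nM), alone or with IFN-γ 100 ng/mL, TNF-α 200 ng/mL, IL-1β 10 ng/mL. MTT 1 mg/mL ~1 h, DMSO, A570. Percent of serum-free or cytokine control. ≥3 experiments in quadruplicate.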

Pancreatic islet [13] = test: Cytoprotective activity in human pancreatic islet cells assessed as inhibition of IFN-gamma/TNFalpha/IL1beta-induced cell death at 100 nM after 24 hrs by MTT assay relative to control; type: functional; summary of the method: as §4
Pancreatic islet [14] = test: Cytoprotective activity in human pancreatic islet cells assessed as inhibition of IFN-gamma/TNFalpha/IL1beta-induced cell death at 10 nM after 24 hrs by MTT assay relative to control; type: functional; summary of the method: as §4
Pancreatic islet [15] = test: Cytoprotective activity in human pancreatic islet cells assessed as inhibition of serum starvation-induced cell death at 10 nM after 24 hrs by MTT assay relative to control; type: functional; summary of the method: as §4
Pancreatic islet [16] = test: Cytoprotective activity in human pancreatic islet cells assessed as inhibition of IFN-gamma/TNFalpha/IL1beta-induced cell death at 1 nM after 24 hrs by MTT assay relative to control; type: functional; summary of the method: as §4
Pancreatic islet [17] = test: Cytoprotective activity in human pancreatic islet cells assessed as inhibition of serum starvation-induced cell death at 100 nM after 24 hrs by MTT assay relative to control; type: functional; summary of the method: as §4
Pancreatic islet [18] = test: Cytoprotective activity in human pancreatic islet cells assessed as inhibition of IFN-gamma/TNFalpha/IL1beta-induced cell death at 100 nM after 72 hrs by MTT assay relative to control; type: functional
Summary of the method: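 Human donor islets (>70% purity, 25/well) held 72 h in serum-free medium with peptide, alone or with IFN-γ/TNF-α/IL-1β at 5 ng/mL each. Viability by MTT (1 mg/mL ~1 h, DMSO, 570 nm). Mean ± SE of ≥3 experiments in quadruplicate.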

| Compound | Activity (HIT-T15 [1]) | Activity (HIT-T15 [2]) | further results |
| --- | --- | --- | --- |
| CC(C)[C@@H](NC(=O)[C@@H](CCCNC(=N)N)NC(=O)[C@@H](CCC(N)=O)NC(=O)[C@@H](Cc1cnc[nH]1)NC(=O)[C@@H](CCC(=O)O)NC(=O)[C@H]1CCCN1C(=O)[C@H](N)CO)C(=O)N[C@H](CCC(N)=O)C(N)=O | inactive | inactive | – |
| CC(C)[C@@H](NC(=O)[C@H](CCCNC(=N)N)NC(=O)[C@H](CCC(N)=O)NC(=O)[C@H](Cc1cnc[nH]1)NC(=O)[C@H](CCC(=O)O)NC(=O)[C@@H]1CCCN1C(=O)[C@@H](N)CO)C(=O)N[C@@H](CCC(N)=O)C(N)=O | inactive | inactive | – |
| CC(C)[C@@H](NC(=O)[C@H](N)CCC(N)=O)C(=O)N[C@H](CCCNC(=N)N)C(=O)N[C@H](CCC(N)=O)C(=O)N[C@H](Cc1cnc[nH]1)C(=O)N[C@H](CCC(=O)O)C(=O)N1CCC[C@@H]1C(=O)N[C@H](CO)C(N)=O | inactive | inactive | – |
| CC(C)[C@H](NC(=O)[C@@H](CCCNC(=N)N)NC(=O)[C@H](CCC(N)=O)NC(=O)[C@H](Cc1cnc[nH]1)NC(=O)[C@H](CCC(=O)O)NC(=O)[C@@H]1CCCN1C(=O)[C@@H](N)CO)C(=O)N[C@@H](CCC(N)=O)C(N)=O | inactive | inactive | – |
| CC(C)[C@H](NC(=O)[C@H](CCCNC(=N)N)NC(=O)[C@@H](CCC(N)=O)NC(=O)[C@H](Cc1cnc[nH]1)NC(=O)[C@H](CCC(=O)O)NC(=O)[C@@H]1CCCN1C(=O)[C@@H](N)CO)C(=O)N[C@@H](CCC(N)=O)C(N)=O | inactive | inactive | – |
| CC(C)[C@H](NC(=O)[C@H](CCCNC(=N)N)NC(=O)[C@H](CCC(N)=O)NC(=O)[C@@H](Cc1cnc[nH]1)NC(=O)[C@H](CCC(=O)O)NC(=O)[C@@H]1CCCN1C(=O)[C@@H](N)CO)C(=O)N[C@@H](CCC(N)=O)C(N)=O | inactive | inactive | – |
| CC(C)[C@H](NC(=O)[C@H](CCCNC(=N)N)NC(=O)[C@H](CCC(N)=O)NC(=O)[C@H](Cc1cnc[nH]1)NC(=O)[C@@H](CCC(=O)O)NC(=O)[C@@H]1CCCN1C(=O)[C@@H](N)CO)C(=O)N[C@@H](CCC(N)=O)C(N)=O | inactive | inactive | – |
| CC(C)[C@H](NC(=O)[C@H](CCCNC(=N)N)NC(=O)[C@H](CCC(N)=O)NC(=O)[C@H](Cc1cnc[nH]1)NC(=O)[C@H](CCC(=O)O)NC(=O)[C@@H]1CCCN1C(=O)[C@@H](N)CO)C(=O)N[C@H](CCC(N)=O)C(N)=O | inactive | inactive | – |
| CC(C)[C@H](NC(=O)[C@H](CCCNC(=N)N)NC(=O)[C@H](CCC(N)=O)NC(=O)[C@H](Cc1cnc[nH]1)NC(=O)[C@H](CCC(=O)O)NC(=O)[C@@H]1CCCN1C(=O)[C@H](N)CO)C(=O)N[C@@H](CCC(N)=O)C(N)=O | inactive | inactive | – |
| CC(C)[C@H](NC(=O)[C@H](CCCNC(=N)N)NC(=O)[C@H](CCC(N)=O)NC(=O)[C@H](Cc1cnc[nH]1)NC(=O)[C@H](CCC(=O)O)NC(=O)[C@H]1CCCN1C(=O)[C@@H](N)CO)C(=O)N[C@@H](CCC(N)=O)C(N)=O | inactive | inactive | – |
| N=C(N)NCCC[C@H](NC(=O)[C@H](CCC(N)=O)NC(=O)[C@H](Cc1cnc[nH]1)NC(=O)[C@@H](N)CCC(=O)O)C(N)=O (H-EHQR-NH2) | – | inactive | – |
| CC(C)[C@H](NC(=O)[C@H](CCCNC(=N)N)NC(=O)[C@H](CCC(N)=O)NC(=O)[C@@H](N)Cc1cnc[nH]1)C(N)=O (H-HQRV-NH2) | – | – | Activity (HIT-T15 [3]): Active |
| N=C(N)NCCC[C@H](NC(=O)[C@H](CCC(N)=O)NC(=O)[C@@H](N)Cc1cnc[nH]1)C(N)=O (H-His-Gln-Arg-NH2) | – | inactive | – |
| CC(C)[C@@H]1NC(=O)[C@H](CCCNC(=N)N)NC(=O)[C@H](CCC(N)=O)NC(=O)[C@H](Cc2cnc[nH]2)NC(=O)[C@H](CCC(=O)O)NC(=O)[C@@H]2CCCN2C(=O)[C@H](CO)NC(=O)[C@H](CCC(N)=O)NC1=O (cyclo(EHQRVQSP)) | – | – | Activity (HIT-T15 [4]): Dose-dependent effect; Activity (EPC [5]): Active; Activity (EPC [6]): Active; Activity (HIT-T15 [7]): Dose-dependent effect; inhibition [8]: Active |
| H-APEHQRVQ-NH2 | Active | Active | – |
| H-EHQRV-NH2 | – | – | Activity (HIT-T15 [9]): Active; Activity (HIT-T15 [10]): inactive; Activity (HIT-T15 [11]): inactive; Activity (HIT-T15 [3]): Active |
| H-EHQRVQ-NH2 | – | Active | Activity (HIT-T15 [9]): Active; Activity (HIT-T15 [11]): Active |
| H-ESKKPPAKLQPR-OH | inactive | inactive | Activity (Pancreatic islet [12]): inactive; Activity (Pancreatic islet [13]): inactive; Activity (Pancreatic islet [14]): inactive; Activity (Pancreatic islet [15]): inactive; Activity (Pancreatic islet [16]): inactive; Activity (Pancreatic islet [17]): inactive |
| H-GSSFL-NH2 | inactive | inactive | Activity (Pancreatic islet [12]): inactive; Activity (Pancreatic islet [13]): inactive; Activity (Pancreatic islet [14]): inactive; Activity (Pancreatic islet [15]): inactive; Activity (Pancreatic islet [16]): inactive; Activity (Pancreatic islet [17]): inactive |
| H-GSSFLSPEHQRVQQ-NH2 | Active | Active | Activity (Pancreatic islet [13]): Active; Activity (Pancreatic islet [14]): inactive; Activity (Pancreatic islet [15]): Active; Activity (Pancreatic islet [16]): inactive; Activity (Pancreatic islet [17]): Active |
| H-GSSFLSPEHQRVQQRKES-NH2 | Active | Active | Activity (Pancreatic islet [12]): Active; Activity (Pancreatic islet [13]): inactive; Activity (Pancreatic islet [14]): Active; Activity (Pancreatic islet [15]): Active; Activity (Pancreatic islet [16]): Active; Activity (Pancreatic islet [17]): inactive |
| H-QQVRQHEPSLFSSG-OH | – | inactive | Activity (HIT-T15 [9]): inactive; Activity (HIT-T15 [10]): inactive; Activity (HIT-T15 [11]): inactive; Activity (Pancreatic islet [13]): inactive; Activity (Pancreatic islet [18]): inactive; Activity (Pancreatic islet [17]): inactive |
| H-SAEHQRVQ-NH2 | Active | Active | – |
| H-SPAHQRVQ-NH2 | Active | Active | – |
| H-SPEAQRVQ-NH2 | Active | Active | – |
| H-SPEHARVQ-NH2 | inactive | inactive | – |
| H-SPEHQAVQ-NH2 | inactive | inactive | – |
| H-SPEHQRAQ-NH2 | Active | Active | – |
| H-SPEHQRVA-NH2 | Active | Active | – |
